ChEMBL document CHEMBL1157421, “Tenacigenin B derivatives reverse P-glycoprotein-mediated multidrug resistance inHepG2/Dox cells” (J Nat Prod, 2008)
Activity calls are given as the source filed them. The rule behind the calls is not given here.

Assays:
[1] = Increase in doxorubicin uptake in multidrug resistance human HepG2/Dox cells assessed as cellular fluorescence at 20 ug/ml; assay type: functional
Summary of the method: (§1)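 Doxorubicin accumulation. About 1 × 10^6 HepG2/Dox cells in medium were given 10 µM doxorubicin with or without test agent and held at 37 °C for 40 min. Cells were washed in ice-cold PBS and fluorescence was read by flow cytometry. Increase (%) = 100 × (FT − FC)/FC; verapamil 10 µM served as positive control. Three experiments, mean ± SD.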

HepG2 [2] = assay: Reversal of P-glycoprotein-mediated drug resistance in human HepG2 cells assessed as increase in sensitivity at 25.2 uM in presence of paclitaxel; assay type: cell-based
Summary of the method: (§2)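 SRB growth-inhibition assay in HepG2 or doxorubicin-selected Pgp-overexpressing HepG2/Dox cells. Cells grown in RPMI 1640 with 10% FBS at 37 °C, 5% CO2. HepG2/Dox cells kept in 1.2 µM doxorubicin and grown drug-free for at least 7 days before use. IC50 of anticancer drug determined with or without modulator. Sensitivity fold = IC50 ratio. At least three repeats, mean ± SD.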

[3] = Cell cycle arrest in multidrug resistant human HepG2/Dox cells assessed as accumulation in subG1 phase at 20 ug/ml; assay type: functional, cell-based
Summary of the method: (§3)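 Flow-cytometric cell-cycle profiling. About 2 × 10^5 cells were seeded per dish and left overnight, then exposed to medium with or without drug for 48 h. Cells were fixed in 70% EtOH at -20 °C overnight and treated with RNase A (100 µg/mL, 37 °C, 30 min). They were then stained with propidium iodide (40 µg/mL final) at room temperature for 5-10 min and read on a FACSCalibur.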

[4] = Effect on doxorubicin-induced cell cycle arrest in multidrug resistance human HepG2/Dox cells assessed as accumulation in G2/M phase at 5 ug/ml; assay type: functional; summary of the method: as §3
[5] = Effect on doxorubicin-induced cell cycle arrest in multidrug resistance human HepG2/Dox cells assessed as accumulation in S phase at 10 ug/ml; assay type: functional; summary of the method: as §3
HepG2/Dox [6] = assay: Reversal of P-glycoprotein-mediated multidrug resistance in human HepG2/Dox cells assessed as increase in sensitivity at 25.2 uM in presence of doxorubicin; assay type: cell-based; summary of the method: as §2
[7] = Effect on doxorubicin-induced cell cycle arrest in multidrug resistance human HepG2/Dox cells assessed as accumulation in G2/M phase at 10 ug/ml; assay type: functional; summary of the method: as §3
[8] = Effect on doxorubicin-induced cell cycle arrest in multidrug resistance human HepG2/Dox cells assessed as accumulation in G0/G1 phase at 5 ug/ml; assay type: functional; summary of the method: as §3
[9] = Cell cycle arrest in multidrug resistant human HepG2/Dox cells assessed as accumulation in S phase at 20 ug/ml; assay type: functional, cell-based; summary of the method: as §3
[10] = Effect on doxorubicin-induced cell cycle arrest in multidrug resistance human HepG2/Dox cells assessed as accumulation in subG1 phase at 5 ug/ml; assay type: functional; summary of the method: as §3
[11] = Effect on doxorubicin-induced cell cycle arrest in multidrug resistance human HepG2/Dox cells assessed as accumulation in G0/G1 phase at 10 ug/ml; assay type: functional; summary of the method: as §3
HepG2 [12] = assay: Reversal of P-glycoprotein-mediated drug resistance in human HepG2 cells assessed as increase in sensitivity at 25.2 uM in presence of puromycin; assay type: cell-based; summary of the method: as §2
[13] = Cell cycle arrest in multidrug resistant human HepG2/Dox cells assessed as accumulation in G2/M phase at 20 ug/ml; assay type: functional, cell-based; summary of the method: as §3
HepG2/Dox [14] = assay: Inhibition of Pgp-mediated Rh123 accumulation in multidrug resistance human HepG2/Dox cells at 40 ug/ml; assay type: cell-based
Summary of the method: (§4)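 Rh-123 efflux. About 1 × 10^6 HepG2/Dox cells were loaded with 5 µg/mL Rh-123 at 37 °C for 1 h and washed in ice-cold PBS. They then effluxed for 1 h at 37 °C in dye-free medium with 0-80 µg/mL test agent, and retained fluorescence was read by flow cytometry. Percentage increase over control was calculated; verapamil 15 µM served as positive control. Three experiments, mean ± SD.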

[15] = Increase in doxorubicin uptake in multidrug resistance human HepG2/Dox cells assessed as cellular fluorescence at 10 ug/ml; assay type: functional; summary of the method: as §1
[16] = Effect on doxorubicin-induced cell cycle arrest in multidrug resistance human HepG2/Dox cells assessed as accumulation in S phase at 5 ug/ml; assay type: functional; summary of the method: as §3
[17] = Growth inhibition of multidrug resistant human HepG2/Dox cells at 80 uM; assay type: functional
Summary of the method: (§5)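 SRB growth assay. HepG2 and HepG2/Dox cells were grown in RPMI 1640 with 10% FBS at 37 °C and 5% CO2; resistant cells were kept drug-free for at least 7 days before use. IC50 was taken from the SRB assay, with at least three repeats, reported as mean ± SD.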

HepG2/Dox [18] = assay: Reversal of P-glycoprotein-mediated multidrug resistance in human HepG2/Dox cells assessed as increase in sensitivity at 12.6 uM in presence of puromycin; assay type: cell-based; summary of the method: as §2
HepG2/Dox [19] = assay: Reversal of P-glycoprotein-mediated multidrug resistance in human HepG2/Dox cells assessed as increase in sensitivity at 25.2 uM in presence of paclitaxel; assay type: cell-based; summary of the method: as §2
[20] = Effect on doxorubicin-induced cell cycle arrest in multidrug resistance human HepG2/Dox cells assessed as accumulation in subG1 phase at 20 ug/ml; assay type: functional; summary of the method: as §3
[21] = Cell cycle arrest in multidrug resistant human HepG2/Dox cells assessed as accumulation in G0/G1 phase at 20 ug/ml; assay type: functional, cell-based; summary of the method: as §3
[22] = Effect on doxorubicin-induced cell cycle arrest in multidrug resistance human HepG2/Dox cells assessed as accumulation in G2/M phase at 20 ug/ml; assay type: functional; summary of the method: as §3
HepG2/Dox [23] = assay: Reversal of P-glycoprotein-mediated multidrug resistance in human HepG2/Dox cells assessed as increase in sensitivity at 25.2 uM in presence of vinblastine; assay type: cell-based; summary of the method: as §2
HepG2 [24] = assay: Reversal of P-glycoprotein-mediated drug resistance in human HepG2 cells assessed as increase in sensitivity at 25.2 uM in presence of vinblastine; assay type: cell-based; summary of the method: as §2
[25] = Effect on doxorubicin-induced cell cycle arrest in multidrug resistance human HepG2/Dox cells assessed as accumulation in S phase at 20 ug/ml; assay type: functional; summary of the method: as §3
HepG2/Dox [26] = assay: Reversal of P-glycoprotein-mediated multidrug resistance in human HepG2/Dox cells assessed as increase in sensitivity at 12.6 uM in presence of doxorubicin; assay type: cell-based; summary of the method: as §2
[27] = Increase in doxorubicin uptake in multidrug resistance human HepG2/Dox cells assessed as cellular fluorescence at 40 ug/ml; assay type: functional; summary of the method: as §1
[28] = Effect on doxorubicin-induced cell cycle arrest in multidrug resistance human HepG2/Dox cells assessed as accumulation in subG1 phase at 10 ug/ml; assay type: functional; summary of the method: as §3
HepG2/Dox [29] = assay: Reversal of P-glycoprotein-mediated multidrug resistance in human HepG2/Dox cells assessed as increase in sensitivity at 12.6 uM in presence of paclitaxel; assay type: cell-based; summary of the method: as §2
HepG2 [30] = assay: Growth inhibition of doxorubicin-sensitive human HepG2 cells at 80 uM; assay type: functional; summary of the method: as §5
[31] = Effect on doxorubicin-induced cell cycle arrest in multidrug resistance human HepG2/Dox cells assessed as accumulation in G0/G1 phase at 20 ug/ml; assay type: functional; summary of the method: as §3
HepG2/Dox [32] = assay: Reversal of P-glycoprotein-mediated multidrug resistance in human HepG2/Dox cells assessed as increase in sensitivity at 25.2 uM in presence of puromycin; assay type: cell-based; summary of the method: as §2
HepG2/Dox [33] = assay: Inhibition of Pgp-mediated Rh123 accumulation in multidrug resistance human HepG2/Dox cells at 80 ug/ml; assay type: cell-based; summary of the method: as §4
HepG2/Dox [34] = assay: Reversal of P-glycoprotein-mediated multidrug resistance in human HepG2/Dox cells assessed as increase in sensitivity at 12.6 uM in presence of vinblastine; assay type: cell-based; summary of the method: as §2
HepG2 [35] = assay: Reversal of P-glycoprotein-mediated drug resistance in human HepG2 cells assessed as increase in sensitivity at 25.2 uM in presence of doxorubicin; assay type: cell-based; summary of the method: as §2
HepG2/Dox [36] = assay: Effect on P-glycoprotein expression in multidrug resistance human HepG2/Dox cells at 20 ug/ml after 72 hrs; assay type: functional, cell-based
Summary of the method: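 Western blot for Pgp. HepG2/Dox cells were incubated with 0, 5, 10 or 20 µg/mL test agent for 72 h, with untreated HepG2 as comparator. Lysates (50 µg total protein) were resolved on 10% SDS-PAGE and Pgp was detected by antibody labeling.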

## C/C=C(\C)C(=O)O[C@@H]1[C@@H](OC(C)=O)[C@]2(C)[C@H](C(C)=O)CC[C@@]23O[C@]32CC[C@H]3C[C@@H](O[C@H]4C[C@@H](OC)[C@H](O[C@@H]5O[C@H](C)[C@@H](O)[C@@H](OC)[C@H]5O)[C@@H](C)O4)CC[C@]3(C)[C@@H]12 [TENACISSIMOSIDE A]
[1]
  Activity: 28%
HepG2 [2]
  Ratio IC50: 1.1
[3]
  Activity: 3%
[4]
  Activity: 44.2%
[5]
  Activity: 6.3%
HepG2/Dox [6]
  Ratio IC50: 17.9
[7]
  Activity: 63.6%
[8]
  Activity: 39.8%
[9]
  Activity: 7.2%
[10]
  Activity: 3.5%
[11]
  Activity: 24.9%
HepG2 [12]
  Ratio IC50: 1.1
[13]
  Activity: 32%
HepG2/Dox [14]
  inhibition: 50%
[15]
  Activity: 18%
[16]
  Activity: 6.8%
[17]
  inhibition at 80 µM: 50%
HepG2/Dox [18]
  Ratio IC50: 7
HepG2/Dox [19]
  Ratio IC50: 5.8
[20]
  Activity: 7.6%
[21]
  Activity: 49.3%
[22]
  Activity: 73%
HepG2/Dox [23]
  Ratio IC50: 10
HepG2 [24]
  Ratio IC50: 1.1
[25]
  Activity: 5.1%
HepG2/Dox [26]
  Ratio IC50: 7.8
[27]
  Activity: 41%
[28]
  Activity: 3.5%
HepG2/Dox [29]
  Ratio IC50: 4.7
HepG2 [30]
  inhibition at 80 µM: 50%
[31]
  Activity: 8.9%
HepG2/Dox [32]
  Ratio IC50: 11.2
HepG2/Dox [33]
  inhibition: 90%
HepG2/Dox [34]
  Ratio IC50: 2.4
HepG2 [35]
  Ratio IC50: 1.1
HepG2/Dox [36]
  Activity: inactive
